In ChEMBL document CHEMBL3351356, “Development of a novel class of mitochondrial ubiquinol-cytochrome c reductase binding protein (UQCRB) modulators as promising antiangiogenic leads” (J Med Chem, 2014):
In brackets after ≈: the same amount, converted by molar mass. Blank lines part the entries; values can stand above or below the molecule they belong to. Activity calls are given as the source filed them. No cut-off for these calls is given here.

Columns and labels:
[1] = Thermodynamic solubility in PBS by HPLC; format: physicochemical; settings: read-out: Therm_solubility
[2] = target: T1, Cytochrome b-c1 complex subunit 7 (Homo sapiens, UniProt P14927); assay: Modulation of UQCRB in human HepG2 cells assessed as inhibition of HIF-1alpha for 4 hrs under 1%O2 by Western blot analysis; format: cell-based
T1 sequence (P14927 whole entry): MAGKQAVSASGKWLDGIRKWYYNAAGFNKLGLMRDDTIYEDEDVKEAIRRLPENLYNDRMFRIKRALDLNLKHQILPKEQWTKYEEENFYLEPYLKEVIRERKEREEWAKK
Outline: (§1)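 HepG2 cells pretreated with compound for 30 min, then exposed to 1% O₂ for 4 h. HIF-1α and tubulin measured by Western blot and quantified by densitometry.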

[3] = test system: Chorioallantoic membrane; assay: Antiangiogenic activity in chicken chorioallantoic membrane assessed as inhibition of blood vessel formation (reference value: 23%); format: functional, cell membranes; settings: Gallus gallus, dose or concentration not given here
Outline: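 Fertilized chick eggs held at 37 °C in a humidified incubator; about 2 mL albumin withdrawn on day 3. Compound-loaded Thermanox coverslips placed on the CAM of 4.5-day embryos; retinoic acid served as positive control. Result given as percent positive eggs of eggs tested.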

[4] = test system: Mus musculus; assay: Toxicity in human U87MG cells implanted into Balb C mouse assessed as body weight loss at 20 mg/kg, ip every other day measured on day 18; format: organism-based, U-87MG ATCC; parameters: dose 20 mg/kg, route intraperitoneal; settings: in vivo
Outline: (§2)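 Female athymic Balb C nu/nu mice, 4 weeks old, implanted subcutaneously in the dorsal flank with 5 × 10⁶ U87MG cells in PBS/Matrigel (1:1). At palpable tumors (50−100 mm³), randomized into two groups (n = 8). Dosed intraperitoneally with vehicle or 20 mg/kg every other day. Tumor volume and body weight followed over 17 days.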

[5] = Thermodynamic solubility in H2O by HPLC; format: physicochemical; settings: water; read-out: Therm_solubility
[6] = Antitumor activity against human U87MG cells assessed as inhibition of cell growth after 72 hrs by MTT assay; format: functional, cell-based, U-87MG ATCC; settings: U-87 MG
[7] = test system: HepG2; assay: Inhibition of hypoxia-induced VEGF expression in human HepG2 cells at 1 to 5 uM for 30 mins followed by 1%O2 for 16 hrs by ELISA; format: functional, cell-based
Outline: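 HepG2 cells pretreated with compound for 30 min, then exposed to 1% O₂ for 16 h. VEGF protein in culture supernatant measured by VEGF-specific ELISA. Mean ± SE of three independent experiments.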

[8] = test system: HUVEC; assay: Toxicity in HUVEC assessed as reduction in cell viability by trypan blue staining method; format: cell-based; settings: human
Outline: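 HUVECs tested by trypan blue staining, run in parallel with the VEGF-stimulated invasion and tube formation assays at the same concentrations.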

[9] = test system: HUVEC; assay: Antiangiogenic activity in HUVEC assessed as inhibition of VEGF-induced invasion by Transwell chyamber system; format: functional, cell-based; settings: Homo sapiens
Outline: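 HUVECs serum-starved, then stimulated with VEGF with or without compound. Invasion measured in Transwell chambers with 8.0 μm pore polycarbonate filter inserts; invaded cells counted by light microscope at 100×. Basal invasiveness of HUVECs in serum-free medium normalized to 100%. Mean ± SE of three independent experiments.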

[10] = target: T2, Cytochrome b-c1 complex subunit 7 (Homo sapiens) (UniProt P14927); assay: Displacement of biotin-labeled terpestacin from UQCRB (unknown origin) by surface plasmon resonance; settings: concentration not given here
T2 sequence (whole entry): T1 sequence (P14927 whole entry)
Outline: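 Biotin (control) and biotinylated terpestacin immobilized on a streptavidin sensor chip. Competitor (25 μM) incubated with purified UQCRB (25 μM) in pH 7.4 buffer (10 mM HEPES, 150 mM NaCl, 3 mM EDTA). Complexes injected at 30 μL/min; chip regenerated with 50 mM NaOH. Binding taken as resonance on biotinylated terpestacin minus resonance on biotin.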

[11] = test system: HepG2; assay: Cytotoxicity against human HepG2 cells assessed as effect on cell viability at 1 to 20 uM after 72 hrs by MTT assay; format: cell-based; settings: hepg2, 72 h
[12] = target: T2, Cytochrome b-c1 complex subunit 7 (Homo sapiens); assay: Binding affinity to UQCRB in human HepG2 cells assessed as inhibition of hypoxia-induced mitochondrial ROS generation under 1%O2 for 10 mins after 30 mins by MitoSOX Red fluorescence assay; format: cell-based
Outline: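 HepG2 cells pretreated with compound for 30 min, then held at 1% O₂ for 10 min. Loaded with MitoSOX Red (5 μM) for 10 min, lysed and centrifuged. Fluorescence of protein-normalized supernatant read at ex 510 / em 580 nm. Mean ± SE of three independent experiments.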

[13] = test system: HUVEC; assay: Antiangiogenic activity in HUVEC assessed as inhibition of VEGF-induced tube formation by optical microscopy; format: functional, cell-based; settings: Homo sapiens
Outline: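 Serum-starved HUVECs on Matrigel, VEGF-stimulated with or without compound. Connected cells counted in random fields at 100× and divided by total cells in the same field. Basal tube formation in serum-free medium normalized to 100%. Mean ± SE of three independent experiments.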

[14] = target: T2, Cytochrome b-c1 complex subunit 7 (Homo sapiens); assay: Modulation of UQCRB in human HepG2 cells assessed as inhibition of HIF-1alpha accumulation at 1 to 10 uM for 4 hrs under 1%O2 by Western blot analysis; format: cell-based; outline: as §1
[15] = test system: Chorioallantoic membrane; assay: Toxicity in chicken chorioallantoic membrane assessed as induction of rupture of pre-existing vessels; format: cell membranes, Gallus gallus; settings: in vivo
[16] = test system: U-87MG ATCC; assay: Antitumor activity against human U87MG cells implanted into Balb C mouse assessed as decrease in microvessel density at 20 mg/kg, ip every other day measured on day 18; format: functional, organism-based; parameters: dose 20 mg/kg
[17] = test system: U-87MG ATCC; assay: Antitumor activity against human U87MG cells implanted into Balb C mouse assessed as VEGF expression in tumor at 20 mg/kg, ip every other day measured on day 18 by immunohistochemical staining; format: functional, organism-based; parameters: dose 20 mg/kg
Outline: (§3)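 Paraffin tumor sections (4 μm) incubated overnight at 4 °C with anti-CD31, anti-HIF-1α or anti-VEGF antibodies. Then FITC- or Alexa-conjugated secondary antibodies for 45 min at room temperature, with DAPI counterstain.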

[18] = test system: U-87MG ATCC; assay: Antitumor activity against human U87MG cells implanted into Balb C mouse assessed as CD31 expression in tumor at 20 mg/kg, ip every other day measured on day 18 by immunohistochemical staining; format: functional, organism-based; parameters: dose 20 mg/kg; outline: as §3
[19] = test system: U-87MG ATCC; assay: Antitumor activity against human U87MG cells implanted into Balb C mouse assessed as HIF1alpha expression in tumor at 20 mg/kg, ip every other day measured on day 18 by immunohistochemical staining; format: functional, organism-based; parameters: dose 20 mg/kg; outline: as §3
[20] = test system: U-87MG ATCC; assay: Antitumor activity against human U87MG cells implanted into Balb C mouse assessed as inhibition of tumor growth at 20 mg/kg, ip every other day measured on day 18; format: functional, organism-based; parameters: dose 20 mg/kg; outline: as §2

SMILES: O=S(=O)(Nc1ccc(O)c2ncccc12)c1ccc(-c2ccccc2)cc1
- solubility thermodynamic [1]: 7.26 µg/mL (≈ 19.3 µM)
- IC50 [2]: 20 µM

SMILES: O=S(=O)(Nc1ccc(O)cc1)c1ccc2ccccc2c1
- IC50 [2]: > 20 µM

SMILES: O=S(=O)(Nc1cccc2c(O)cccc12)c1ccc(-c2ccccc2)cc1
- IC50 [2]: > 20 µM

SMILES: CC1=C(/C=C/C(C)=C/C=C/C(C)=C/C(=O)O)C(C)(C)CCC1
- inhibition [3]: 67%

SMILES: Cc1ccc(S(=O)(=O)Nc2ccc(O)cc2)cc1
- IC50 [2]: > 20 µM

SMILES: CC(C)(C)c1ccc(S(=O)(=O)Nc2ccccc2O)cc1
- IC50 [2]: 8 µM

SMILES: O=S(=O)(Nc1cccc2ccc(O)cc12)c1ccc(-c2ccccc2)cc1
- IC50 [2]: > 20 µM

SMILES: CC(C)(C)c1ccc(S(=O)(=O)Nc2ccc(O)c3ncccc23)cc1
- solubility thermodynamic [1]: 12.8 µg/mL (≈ 36 µM)
- IC50 [2]: 20 µM

SMILES: CCc1ccc(S(=O)(=O)Nc2ccc(O)cc2)cc1
- IC50 [2]: > 20 µM

SMILES: O=S(=O)(Nc1ccc(O)cc1)c1cccc2cccnc12
- IC50 [2]: > 20 µM

SMILES: O=S(=O)(Nc1ccc(O)c2ccccc12)c1ccc(-c2ccccc2)cc1
- IC50 [2]: > 20 µM

SMILES: CC(C)(C)c1ccc(S(=O)(=O)Nc2ccc(O)cc2)cc1
- inhibition [7]: Active
- Activity [8]: Non-toxic
- inhibition [9]: Dose-dependent effect
- solubility thermodynamic [1]: 26.7 µg/mL (≈ 87.6 µM)
- inhibition [3]: 65%
- inhibition [10]: 40%
- Activity [11]: Non-toxic
- inhibition [12]: Dose-dependent effect
- inhibition [13]: Dose-dependent effect
- IC50 [2]: 5 µM
- inhibition [14]: Active
- Activity [15]: Non-toxic

SMILES: CC(C)(C)c1ccc(S(=O)(=O)Nc2ccc(O)c3ccccc23)cc1
- IC50 [2]: > 20 µM

SMILES: CC(C)(C)c1ccc(S(=O)(=O)Nc2cccc(O)c2)cc1
- IC50 [2]: 8 µM

Continued, in another order:

- IC50 [2]: > 20 µM
SMILES: O=C(O)c1cc(NS(=O)(=O)c2ccc(-c3ccccc3)cc2)ccc1O

- IC50 [2]: > 20 µM
SMILES: O=S(=O)(Nc1ccc(O)c(Cl)c1)c1ccc(-c2ccccc2)cc1

- IC50 [2]: > 20 µM
SMILES: O=S(=O)(Nc1ccc(O)c(F)c1)c1ccc(-c2ccccc2)cc1

- solubility thermodynamic [1]: 108 µg/mL
- solubility thermodynamic [5]: > 500 µg/mL
- IC50 [2]: 5 µM
SMILES: O=S(=O)(Nc1ccc([O-])cc1)c1ccc(-c2ccccc2)cc1.[K+]
- Activity [4]: Non-toxic
- IC50 [6]: 12.5 µM

- solubility thermodynamic [1]: < 2.06 µg/mL
- solubility thermodynamic [5]: < 2.06 µg/mL
- IC50 [2]: 2.5 µM
SMILES: O=S(=O)(Nc1ccc(O)cc1)c1ccc(-c2ccccc2)cc1 [listing 1 of 2 here]
- Activity [8]: Non-toxic
- Activity [11]: Non-toxic
- Activity [15]: Non-toxic

- inhibition [10]: 40%
- inhibition [12]: Dose-dependent effect
- inhibition [14]: Active
SMILES: O=S(=O)(Nc1ccc(O)cc1)c1ccc(-c2ccccc2)cc1 [listing 2 of 2 here]
- inhibition [7]: Active
- inhibition [16]: Active
- inhibition [9]: Dose-dependent effect
- inhibition [17]: Active
- inhibition [18]: Active
- inhibition [3]: 69%
- inhibition [19]: Active
- inhibition [13]: Dose-dependent effect
- inhibition [20]: Active
